The source made the active and inactive calls. The calls are words filed in the database; no cut-off is given here.

Data on four molecules can be found in ChEMBL document CHEMBL1139854, “Phenalenone-type compounds from Musa acuminata var. "Yangambi km 5" (AAA) and their activity against Mycosphaerella fijiensis” (J Nat Prod, 2007).

What all share (type): functional
Assay [1] has as its system Pseudocercospora fijiensis. In words: Inhibition of Mycosphaerella fijiensis mycelial growth.
Assay [2] deals with Pseudocercospora fijiensis. Kind of assay: Inhibition of Mycosphaerella fijiensis mycelial growth at 50 to 100 ppm after 15 days. The method, boiled down:
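Colonies (2 ± 1 mg) were taken from conidia grown 4 days on PDA. They were placed 20 per dish on PDA holding 10, 50 or 100 ppm compound added in EtOH (max 3.7%). Colony weight was taken at 7 and 15 days (10 colonies each) against EtOH-only blank medium. Run in quadruplicate and analysed by one-way ANOVA.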

Assay [3] relates to Pseudocercospora fijiensis. In words: Inhibition of Mycosphaerella fijiensis spore germination at 50 to 100 ppm. The method in brief:
(§1)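 Ascospores were exposed to compound at 10, 50 or 100 ppm for 24 h at 27 °C. Germination and germ-tube length were scored microscopically on 50-150 ascospores. Run in quadruplicate.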

Assay [4] relates to Pseudocercospora fijiensis. In words: Growth inhibition of Mycosphaerella fijiensis by microtitre plate photometric assay. The method in brief: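 Mycelial fragments came from monosporic PDA subcultures of several strains grown 15-20 days at 27 °C. They were bead-vortexed, filtered at 100 µm, counted and set to 2 × 10⁴–2 × 10⁶ fragments/mL. Cultures ran in Sabouraud broth with final 0, 5, 10, 20, 30, 40, 50 ppm at 27 °C. OD595 was read daily up to 17 days. IC50 is 50% growth inhibition versus compound-free inoculum.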

For assay [5], the system named is Pseudocercospora fijiensis. Kind of assay: Inhibition of Mycosphaerella fijiensis spore germination. The method in brief:
as §1

Turning to `COc1ccc(-c2ccc3cccc4c3c2C(=O)C=C4)cc1`, in assay [1], the outcome was Active.

`O=C1C(O)=Cc2cccc3cccc1c23`: the outcome in assay [2] and in assay [3] was Active. The same molecule came in with an IC50 in assay [4] of 23.4 ppm.

`O=C1C=Cc2cccc3cccc1c23`: the outcome in assay [2], in assay [1] and in assay [5] was Active.

Consider `COC1=Cc2cccc3cccc(c23)C1=O`, for which the result in assay [2] and in assay [3] was Active. This molecule came in with an IC50 in assay [4] of 19.3 ppm.
